Measurements as given in ChEMBL document CHEMBL1142230, “Small-molecule activators of RNase L with broad-spectrum antiviral activity” (Proc Natl Acad Sci U S A, 2007).
The source made the active and inactive calls. No cut-off for these calls is given here.

Tests used:
[1] = biological target: T1, 2-5A-dependent ribonuclease (Homo sapiens) (UniProt Q05823); test: Activation of human recombinant RNaseL at 40 uM assessed as cleavage of FRET RNA probe
T1 sequence (whole entry): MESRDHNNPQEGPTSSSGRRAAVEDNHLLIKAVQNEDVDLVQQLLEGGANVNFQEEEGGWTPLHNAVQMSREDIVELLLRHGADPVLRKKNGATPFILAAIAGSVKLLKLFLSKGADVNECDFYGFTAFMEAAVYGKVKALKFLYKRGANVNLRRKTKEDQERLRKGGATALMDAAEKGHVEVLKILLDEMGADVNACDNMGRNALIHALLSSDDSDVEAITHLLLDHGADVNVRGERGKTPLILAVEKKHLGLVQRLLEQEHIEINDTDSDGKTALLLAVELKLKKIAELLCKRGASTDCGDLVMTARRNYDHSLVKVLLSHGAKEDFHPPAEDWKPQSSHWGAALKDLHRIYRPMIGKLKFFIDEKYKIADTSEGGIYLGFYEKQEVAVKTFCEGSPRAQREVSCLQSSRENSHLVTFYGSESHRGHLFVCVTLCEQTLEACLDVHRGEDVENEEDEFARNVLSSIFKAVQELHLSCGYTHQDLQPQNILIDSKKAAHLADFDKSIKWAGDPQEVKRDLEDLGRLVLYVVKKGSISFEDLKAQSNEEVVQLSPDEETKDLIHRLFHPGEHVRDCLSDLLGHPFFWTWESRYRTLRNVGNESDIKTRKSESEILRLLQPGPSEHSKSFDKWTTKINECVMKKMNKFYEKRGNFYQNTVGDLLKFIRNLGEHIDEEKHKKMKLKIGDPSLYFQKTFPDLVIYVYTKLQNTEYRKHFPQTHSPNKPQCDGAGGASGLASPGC
Outline: (§1)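 Baculovirus-expressed, FPLC-purified recombinant human RNase L (25 nM) with 100 nM 36-nt 6-FAM/BHQ-1 FRET RNA probe (Km 75 nM) in cleavage buffer: 25 mM Tris·HCl pH 7.4, 100 mM KCl, 10 mM MgCl2, 50 μM ATP, 7 mM 2-mercaptoethanol. 22°C up to 2 h; fluorescence ex 485/em 535 nm. Compounds delivered from DMSO stocks; rescreened without RNase L to remove false positives.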

[2] = biological target: T1, 2-5A-dependent ribonuclease (Homo sapiens); test: Induction of dimerization of human RNaseL at 3 to 12 uM assessed by Western blotting
Outline: (§2)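 RNase L incubated with 2-5A or activator, with or without the cross-linker dimethyl suberimidate. Oligomeric state (monomer vs dimer) read by SDS/PAGE and Western blot probed with anti-RNase L monoclonal antibody.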

[3] = system: Encephalomyocarditis virus; test: Antiviral activity against encephalomyocarditis virus in wild type mouse fibroblasts assessed as reduction in viral growth; format: functional
Outline: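 SV40 T antigen-transformed wild-type mouse embryonic fibroblasts were grown in RPMI 1640 with 10% FBS and seeded at 2.5 × 10⁵ cells/well. After 1 h, cells were infected with EMCV strain K (MOI 0.5) in serum-free medium for 1 h, washed with PBS, then fed complete medium containing varied compound amounts. At 12 h, titres were measured by plaque assay on L929 cells, in triplicate.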

[4] = Cytotoxicity against mouse fibroblast assessed as reduction of cell viability upto 50 uM; format: cell-based
Outline: (§3)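 SV40-transformed mouse embryonic fibroblasts or HeLa S cells (10^4/well) treated with compound up to 50 μM for 24 h. MTS reagent added for 3 h at 37°C; absorbance read at 490 nm. Triplicate, with SDs.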

[5] = biological target: T2, 2-5A-dependent ribonuclease (Homo sapiens, UniProt Q05823); test: Activation of human recombinant Rnase L assessed as cleavage of FRET RNA probe; outline: as §1
T2 sequence (Q05823 whole entry): T1 sequence (whole entry)

XMRV = test: Antiviral activity against human retrovirus XMRV in human DU145 cells assessed as suppression of infection; format: functional, cell-based; settings: Xenotropic MuLV-related virus; DU-145
Outline: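 DU145 cells infected with XMRV for 3 h in FBS-free RPMI 1640 containing 8 μg/ml polybrene, then washed. Treated in triplicate with compound in fresh complete RPMI for 2 d. Reverse transcriptase activity measured in supernatants.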

Respirovirus muris = test: Antiviral activity against sendai virus in HeLaS cell assessed as suppression of infection; format: functional, organism-based
Outline: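 HeLa S cells infected with Sendai virus (Cantell), 20 HA units/ml, in serum-free medium for 90 min. Cells washed and given complete medium with compound doses. Supernatant collected at 24 h; viral genomic RNA quantified by real-time RT-PCR; triplicate.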

[6] = biological target: T2, 2-5A-dependent ribonuclease; test: Displacement of 5'-phosphorylated, 2',5'-oligoadenylate from human recombinant RNase L assessed as decrease in resonance by surface plasma resonance
Outline: (§4)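 Biotinylated 2-5A immobilized on streptavidin biosensor chips; 10 nM RNase L with varying activator concentrations passed over the chip. Response units recorded over time, and maximum response at equilibrium (Rmax) fitted against concentration by global fit.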

Human respirovirus 3 [7] = test: Antiviral activity against human parainfluenza virus3 in HeLaS cells expressing wild type RNaseL after 24 hrs by GFP reporter assay; format: functional
Outline: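 HeLa S cells, with endogenous wild-type RNase L, were infected with HPIV3/GFP at MOI 1.0. After 90 min, medium was removed and cells were washed twice with PBS. Cells were then incubated in complete medium without compound or with 10, 50 or 100 μM compound. GFP fluorescence was imaged by fluorescence microscopy at 24 h post-infection.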

Human respirovirus 3 [8] = test: Antiviral activity against human parainfluenza virus3 in HeLaM cells expressing wild type RNaseL by plaque assay
[9] = biological target: T1, 2-5A-dependent ribonuclease (Homo sapiens); test: Activation of human recombinant RNase L assessed as cleavage of p32-labelled RNA molecule at 25 uM after 30 mins
HeLaS = test: Cytotoxicity against of human HeLaS cells assessed as reduction of cell viability upto 50 uM; format: functional, cell-based; outline: as §3
Human respirovirus 3 [10] = test: Antiviral activity against human parainfluenza virus3 in HeLaM cells expressing RNaseL R667A mutant […]; format: functional
Outline: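 HeLa M cells expressing R667A RNase L cDNA were grown in DMEM with 10% FBS. They were infected with HPIV3/GFP (MOI 1.0) in serum-free medium for 90 min, washed with PBS, then given complete medium with varied compound amounts. At 24 h, virus was harvested by two freeze–thaw cycles and titred by plaque assay on CV1 cells, in triplicate.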

[11] = biological target: T1, 2-5A-dependent ribonuclease (Homo sapiens); test: Induction of dimerization of human RNaseL at 0.06 to 0.25 uM assessed by Western blotting; outline: as §2
[12] = biological target: T1, 2-5A-dependent ribonuclease (Homo sapiens); test: Activation of human recombinant RNase L assessed as cleavage of FRET RNA probe at 15 mins; outline: as §1
[13] = biological target: T2, 2-5A-dependent ribonuclease; test: Binding affinity to human recombinant RNase L; outline: as §4

With `O=c1[nH]c(-c2cccc(O)c2)nc2sc3c(c12)CCCC3` the Activity [1] was “Active”, the Activity [2] was “Active” and the Activity [3] was 7. For the same compound, the Activity [4] was “Not Active”, the EC50 [5] was 22 µM and the Activity (XMRV) was “Active”. The Activity (Respirovirus muris) was “Active”, the Kd [6] was 12 µM and the Activity (Human respirovirus 3 [7]) was 5. For the same compound, the Activity (Human respirovirus 3 [8]) was “Active”, the Activity [9] was “Active” and the Activity (HeLaS) was “inactive”. For the same compound, the Activity (Human respirovirus 3 [10]) was less than 2.
For `Cc1c(Cl)cccc1NC1=NC(=O)/C(=C/c2ccc([N+](=O)[O-])cc2)S1`, the EC50 [5] was 50 µM.
In the case of `CCCCOC(=O)c1ccc(NC(=S)NC(NC(=O)CC)C(Cl)(Cl)Cl)cc1` (stereo not drawn), the EC50 [5] is reported as 90 µM.
With `O=c1[nH]c(-c2ccc(O)cc2)nc2sc3c(c12)CCCC3` the EC50 [5] was 26 µM.
With `CCOC(=O)C1=C(Nc2ccccc2)S/C(=C\c2cccc(O)c2)C1=O` the Activity [1] was “Active”, the Activity [2] was “Active” and the Activity [3] was 7. For the same compound, the Activity [4] was “Not Active”, the EC50 [5] was 26 µM and the Activity (Respirovirus muris) was “Active”. The Kd [6] was 18 µM, the Activity [9] was “Active” and the Activity (HeLaS) was “inactive”. The Activity [11] was “Active”.
`CC(=O)c1ccc(NC(=S)NC(NC(=O)Cc2ccccc2)C(Cl)(Cl)Cl)cc1` (stereo not drawn) showed an EC50 [5] of 79 µM.
For `Nc1ncnc2c1ncn2[C@@H]1O[C@H](COP(=O)(O)O[C@@H]2[C@H](O)[C@@H](COP(=O)(O)O[C@@H]3[C@H](O)[C@@H](COP(=O)(O)OP(=O)(O)OP(=O)(O)O)O[C@H]3n3cnc4c(N)ncnc43)O[C@H]2n2cnc3c(N)ncnc32)[C@@H](O)[C@H]1O`, the Activity [9] was “Active”, the Activity [12] was “Active” and the Activity [11] was “Active”.
`Nc1ncnc2c1ncn2[C@@H]1O[C@H](CO[P@](=O)(O)O[C@@H]2[C@H](O)[C@@H](CO[P@](=O)(O)O[C@@H]3[C@H](O)[C@@H](CO[P@](=O)(O)O[P@@](=O)(O)OP(=O)(O)O)O[C@H]3n3cnc4c(N)ncnc43)O[C@H]2n2cnc3c(N)ncnc32)[C@@H](O)[C@H]1O` gave an EC50 [5] of 0.0005 µM, a Kd [6] of 0.00022 µM and a Kd [13] of 0.04 nM.
`CCOC(=O)C1=C(Nc2ccc(Cl)cc2)S/C(=C\c2cccc(O)c2)C1=O` gave an EC50 [5] of 49 µM.
`CCCCOC(=O)c1ccc(NC(=S)NC(NC(C)=O)C(Cl)(Cl)Cl)cc1` (stereo not drawn) showed an EC50 [5] of 99 µM.
`O=c1[nH]c(-c2cccc([N+](=O)[O-])c2)nc2sc3c(c12)CCCC3` showed an EC50 [5] of 22 µM.
In the case of `COc1ccc(Cl)cc1NC(=O)c1cc2c(C)nn(-c3ccccc3)c2s1`, the EC50 [5] is reported as 48 µM.
Work on `Cc1ccc(NC2=NC(=O)/C(=C/c3cccc(O)c3)S2)c(Cl)c1` yielded an EC50 [5] of 49 µM.
